# How the values were obtained:
# Type in all cases: functional
# [1] = system: SNB-19; experiment: Growth inhibition of human SNB19 cells at 10 uM after 48 hrs by coulter counting; conditions: SNB-19, 48 h, read-out: GI
# In short: (§1)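 Single-dose primary screen across the full NCI 60-cell-line panel. Stocks were made in DMSO and diluted in PBS to a final DMSO below 1%. Cultures at 6 × 10⁴ cells/ml were run in duplicate wells alongside PBS/DMSO vehicle controls at 37 °C in humidified 5% CO₂. Data were expressed as percent growth of treated cells.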
# [2] = system: LOX IMVI; experiment: Growth inhibition of human LOXIMVI cells at 10 uM after 48 hrs by coulter counting; conditions: read-out: GI; in short: as §1
# [3] = system: RPMI-8226; experiment: Growth inhibition of human RPMI8226 cells at 10 uM after 48 hrs by coulter counting; conditions: RPMI-8226, 48 h, read-out: GI; in short: as §1
# [4] = system: NCI-H460; experiment: Growth inhibition of human NCI-H460 cells at 10 uM after 48 hrs by coulter counting; conditions: NCI-H460, 48 h, read-out: GI; in short: as §1
# [5] = system: HL-60(TB); experiment: Growth inhibition of human HL-60(TB) cells at 10 uM after 48 hrs by coulter counting; conditions: HL-60, 48 h, read-out: GI
# In short: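 Test compound was dissolved in DMSO and diluted in phosphate-buffered saline to a final DMSO level below 1%. Dilutions were plated in duplicate with cell culture at 6 × 10⁴ cells/ml. Vehicle controls held PBS and DMSO at matching dilutions. Incubation was at 37 °C, humidified, under 5% CO₂. Data were reported as percent growth of treated cells.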
# [6] = system: A549; experiment: Growth inhibition of human A549 cells at 10 uM after 48 hrs by coulter counting; conditions: A549, 48 h, read-out: GI; in short: as §1
# [7] = system: A498; experiment: Growth inhibition of human A498 cells at 10 uM after 48 hrs by coulter counting; conditions: A498, 48 h, read-out: GI; in short: as §1
# [8] = system: HCT-116; experiment: Growth inhibition of human HCT116 cells at 10 uM after 48 hrs by coulter counting; conditions: HCT-116, 48 h, read-out: GI; in short: as §1
# [9] = system: SF-539; experiment: Growth inhibition of human SF539 cells at 10 uM after 48 hrs by coulter counting; conditions: SF-539, 48 h, read-out: GI; in short: as §1
# [10] = system: HT-29; experiment: Growth inhibition of human HT-29 cells at 10 uM after 48 hrs by coulter counting; conditions: HT-29, 48 h, read-out: GI; in short: as §1
# [11] = system: SK-MEL-5; experiment: Growth inhibition of human SK-MEL-5 cells at 10 uM after 48 hrs by coulter counting; conditions: SK-MEL-5, 48 h, read-out: GI; in short: as §1
# [12] = system: MOLT-4; experiment: Growth inhibition of human MOLT4 cells at 10 uM after 48 hrs by coulter counting; conditions: MOLT-4, 48 h, read-out: GI; in short: as §1
# [13] = system: M14; experiment: Growth inhibition of human M14 cells at 10 uM after 48 hrs by coulter counting; conditions: M14, 48 h, read-out: GI; in short: as §1
# [14] = system: DU-145; experiment: Growth inhibition of human DU145 cells at 10 uM after 48 hrs by coulter counting; conditions: DU-145, 48 h, read-out: GI; in short: as §1
# [15] = system: CAKI-1; experiment: Growth inhibition of human Caki1 cells at 10 uM after 48 hrs by coulter counting; conditions: CAKI-1, 48 h, read-out: GI; in short: as §1
# [16] = system: UACC-257; experiment: Growth inhibition of human UACC257 cells at 10 uM after 48 hrs by coulter counting; conditions: UACC-257, 48 h, read-out: GI
# In short: (§2)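 Single-dose screen in the NCI 60 human tumor cell line panel (nine subpanels). Compounds dissolved in DMSO and diluted in phosphate buffered saline, keeping final DMSO below 1%. Added in duplicate wells to cells at 6 × 10⁴ cells/ml. Controls held PBS and DMSO at matching dilutions. Incubated at 37 °C, humidified, 5% CO₂. Reported as percent growth of treated cells.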
# [17] = system: IGROV-1; experiment: Growth inhibition of human IGROV1 cells at 10 uM after 48 hrs by coulter counting; conditions: IGROV-1, 48 h, read-out: GI; in short: as §1
# [18] = system: MCF7; experiment: Growth inhibition of human MCF7 cells at 10 uM after 48 hrs by coulter counting; conditions: MCF7, 48 h, read-out: GI; in short: as §1
# [19] = system: MDA-MB-435; experiment: Growth inhibition of human MDA-MB-435 cells at 10 uM after 48 hrs by coulter counting; conditions: MDA-MB-435, 48 h, read-out: GI; in short: as §1
# [20] = system: SK-MEL-28; experiment: Growth inhibition of human SK-MEL-28 cells at 10 uM after 48 hrs by coulter counting; conditions: SK-MEL-28, 48 h, read-out: GI; in short: as §1
# [21] = system: EKVX; experiment: Growth inhibition of human EKVX cells at 10 uM after 48 hrs by coulter counting; conditions: read-out: GI; in short: as §1
# [22] = system: UACC-62; experiment: Growth inhibition of human UACC62 cells at 10 uM after 48 hrs by coulter counting; conditions: UACC-62, 48 h, read-out: GI; in short: as §2
# [23] = system: HCC 2998; experiment: Growth inhibition of human HCC2998 cells at 10 uM after 48 hrs by coulter counting; conditions: HCC 2998, 48 h, read-out: GI; in short: as §1
# [24] = system: NCI-H226; experiment: Growth inhibition of human NCI-H226 cells at 10 uM after 48 hrs by coulter counting; conditions: NCI-H226, 48 h, read-out: GI; in short: as §1
# [25] = system: NCI-H23; experiment: Growth inhibition of human NCI-H23 cells at 10 uM after 48 hrs by coulter counting; conditions: NCI-H23, 48 h, read-out: GI; in short: as §1
# [26] = system: KM12; experiment: Growth inhibition of human KM12 cells at 10 uM after 48 hrs by coulter counting; conditions: KM12, 48 h, read-out: GI; in short: as §1
# [27] = system: CCRF-CEM; experiment: Growth inhibition of human CCRF-CEM cells at 10 uM after 48 hrs by coulter counting; conditions: read-out: GI; in short: as §1
# [28] = Growth inhibition of human NCI-322M cells at 10 uM after 48 hrs by coulter counting; conditions: read-out: GI; in short: as §1
# [29] = system: BT-549; experiment: Growth inhibition of human BT549 cells at 10 uM after 48 hrs by coulter counting; conditions: BT-549, 48 h, read-out: GI; in short: as §1
# [30] = system: SF-295; experiment: Growth inhibition of human SF295 cells at 10 uM after 48 hrs by coulter counting; conditions: SF-295, 48 h, read-out: GI; in short: as §1
# [31] = system: NCI-H522; experiment: Growth inhibition of human NCI-H522 cells at 10 uM after 48 hrs by coulter counting; conditions: NCI-H522, 48 h, read-out: GI; in short: as §1
# [32] = system: U-251; experiment: Growth inhibition of human U251 cells at 10 uM after 48 hrs by coulter counting; conditions: U-251, 48 h, read-out: GI; in short: as §2
# [33] = system: OVCAR-4; experiment: Growth inhibition of human OVCAR4 cells at 10 uM after 48 hrs by coulter counting; conditions: OVCAR-4, 48 h, read-out: GI; in short: as §1
# [34] = system: UO-31; experiment: Growth inhibition of human UO31 cells at 10 uM after 48 hrs by coulter counting; conditions: UO-31, 48 h, read-out: GI; in short: as §2
# [35] = system: SNB-75; experiment: Growth inhibition of human SNB75 cells at 10 uM after 48 hrs by coulter counting; conditions: SNB-75, 48 h, read-out: GI; in short: as §1
# [36] = system: SF-268; experiment: Growth inhibition of human SF268 cells at 10 uM after 48 hrs by coulter counting; conditions: SF-268, 48 h, read-out: GI; in short: as §1
# [37] = system: ACHN; experiment: Growth inhibition of human ACHN cells at 10 uM after 48 hrs by coulter counting; conditions: read-out: GI; in short: as §1
# [38] = system: K562; experiment: Growth inhibition of human K562 cells at 10 uM after 48 hrs by coulter counting; conditions: K562, 48 h, read-out: GI; in short: as §1
# [39] = system: T47D; experiment: Growth inhibition of human T47D cells at 10 uM after 48 hrs by coulter counting; conditions: read-out: GI; in short: as §2
# [40] = system: SK-MEL-2; experiment: Growth inhibition of human SK-MEL-2 cells at 10 uM after 48 hrs by coulter counting; conditions: SK-MEL-2, 48 h, read-out: GI; in short: as §1
# [41] = system: HOP-62; experiment: Growth inhibition of human HOP62 cells at 10 uM after 48 hrs by coulter counting; conditions: HOP-62, 48 h, read-out: GI; in short: as §1
# [42] = system: NCI/ADR-RES; experiment: Growth inhibition of human NCI/ADR-RES cells at 10 uM after 48 hrs by coulter counting; conditions: read-out: GI; in short: as §1
smiles,measurement,setting,value
COc1ccc(/C=C2\CCCC3=C2N=C2SC=CN2C3c2ccc(OC)cc2)cc1 (configuration not stated),inhibition of growth at 10 µM,[1],> 10%
same,inhibition of growth at 10 µM,[2],> 10%
same,inhibition of growth at 10 µM,[3],21%
same,inhibition of growth at 10 µM,[4],> 10%
same,inhibition of growth at 10 µM,[5],> 10%
same,inhibition of growth at 10 µM,[6],> 10%
same,inhibition of growth at 10 µM,[7],> 10%
same,inhibition of growth at 10 µM,[8],17.6%
same,inhibition of growth at 10 µM,[9],> 10%
same,inhibition of growth at 10 µM,[10],> 10%
same,inhibition of growth at 10 µM,[11],> 10%
same,inhibition of growth at 10 µM,[12],14.4%
same,inhibition of growth at 10 µM,[13],18.8%
same,inhibition of growth at 10 µM,[14],> 10%
same,inhibition of growth at 10 µM,[15],11.3%
same,inhibition of growth at 10 µM,[16],> 10%
same,inhibition of growth at 10 µM,[17],> 10%
same,inhibition of growth at 10 µM,[18],> 10%
same,inhibition of growth at 10 µM,[19],15.4%
same,inhibition of growth at 10 µM,[20],> 10%
same,inhibition of growth at 10 µM,[21],12.5%
same,inhibition of growth at 10 µM,[22],> 10%
same,inhibition of growth at 10 µM,[23],> 10%
same,inhibition of growth at 10 µM,[24],21.6%
same,inhibition of growth at 10 µM,[25],> 10%
same,inhibition of growth at 10 µM,[26],> 10%
same,inhibition of growth at 10 µM,[27],> 10%
same,inhibition of growth at 10 µM,[28],> 10%
same,inhibition of growth at 10 µM,[29],> 10%
same,inhibition of growth at 10 µM,[30],> 10%
same,inhibition of growth at 10 µM,[31],> 10%
same,inhibition of growth at 10 µM,[32],> 10%
same,inhibition of growth at 10 µM,[33],15.4%
same,inhibition of growth at 10 µM,[34],32%
same,inhibition of growth at 10 µM,[35],> 10%
same,inhibition of growth at 10 µM,[36],> 10%
same,inhibition of growth at 10 µM,[37],> 10%
same,inhibition of growth at 10 µM,[38],> 10%
same,inhibition of growth at 10 µM,[39],> 10%
same,inhibition of growth at 10 µM,[40],> 10%
same,inhibition of growth at 10 µM,[41],> 10%
same,inhibition of growth at 10 µM,[42],> 10%
